ChEMBL document CHEMBL1629465, “Efficient synthesis of novel 1,2,4-triazole fused acyclic and 21-28 membered macrocyclic and/or lariat macrocyclic oxaazathia crown compounds with potential antimicrobial activity” (2010)

What was measured:
Assay type in all cases: functional
Settings in all cases: read-out: DIZ
Candida albicans [1] = assay: Antimicrobial activity against Candida albicans RCMB 005003 at 2.5 mg/ml by agar diffusion technique
Procedure, shortened: (§1)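 Agar well diffusion. Test compounds and reference standard drugs were diluted to 5.0, 2.5 and 1.0 mg/mL and applied to 0.6 cm wells. Inhibition zone beyond the control was scored as 0 (no inhibition), + (0.1–0.5 cm), ++ (0.6–1.0 cm) or +++ (1.0–1.5 cm).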

Aspergillus fumigatus [2] = assay: Antimicrobial activity against Aspergillus fumigatus RCMB 002008 at 2.5 mg/ml by agar diffusion technique; procedure, shortened: as §1
Bacillus subtilis [3] = assay: Antimicrobial activity against Bacillus subtilis RCMB 101001 at 1 mg/ml by agar diffusion technique; procedure, shortened: as §1
Candida albicans [4] = assay: Antimicrobial activity against Candida albicans RCMB 005003 at 5 mg/ml by agar diffusion technique; procedure, shortened: as §1
Candida albicans [5] = assay: Antimicrobial activity against Candida albicans RCMB 005003 at 1 mg/ml by agar diffusion technique; procedure, shortened: as §1
Escherichia coli [6] = assay: Antimicrobial activity against Escherichia coli RCMB 103001 at 1 mg/ml by agar diffusion technique; procedure, shortened: as §1
Escherichia coli [7] = assay: Antimicrobial activity against Escherichia coli RCMB 103001 at 5 mg/ml by agar diffusion technique; procedure, shortened: as §1
Escherichia coli [8] = assay: Antimicrobial activity against Escherichia coli RCMB 103001 at 2.5 mg/ml by agar diffusion technique; procedure, shortened: as §1
[9] = system: Syncephalastrum racemosum; assay: Antimicrobial activity against Syncephalastrum racemosum RCMB 016001 at 2.5 mg/ml by agar diffusion technique; procedure, shortened: as §1
Penicillium italicum [10] = assay: Antimicrobial activity against Penicillium italicum RCMB 001018 at 5 mg/ml by agar diffusion technique; procedure, shortened: as §1
Pseudomonas aeruginosa [11] = assay: Antimicrobial activity against Pseudomonas aeruginosa RCMB 102002 at 5 mg/ml by agar diffusion technique; procedure, shortened: as §1
[12] = system: Syncephalastrum racemosum; assay: Antimicrobial activity against Syncephalastrum racemosum RCMB 016001 at 1 mg/ml by agar diffusion technique; procedure, shortened: as §1
Aspergillus fumigatus [13] = assay: Antimicrobial activity against Aspergillus fumigatus RCMB 002008 at 1 mg/ml by agar diffusion technique; procedure, shortened: as §1
Penicillium italicum [14] = assay: Antimicrobial activity against Penicillium italicum RCMB 001018 at 2.5 mg/ml by agar diffusion technique; procedure, shortened: as §1
Staphylococcus aureus [15] = assay: Antimicrobial activity against Staphylococcus aureus RCMB 106001 at 2.5 mg/ml by agar diffusion technique; procedure, shortened: as §1
Bacillus subtilis [16] = assay: Antimicrobial activity against Bacillus subtilis RCMB 101001 at 2.5 mg/ml by agar diffusion technique; procedure, shortened: as §1
Staphylococcus aureus [17] = assay: Antimicrobial activity against Staphylococcus aureus RCMB 106001 at 1 mg/ml by agar diffusion technique; procedure, shortened: as §1
[18] = system: Syncephalastrum racemosum; assay: Antimicrobial activity against Syncephalastrum racemosum RCMB 016001 at 5 mg/ml by agar diffusion technique; procedure, shortened: as §1
Aspergillus fumigatus [19] = assay: Antimicrobial activity against Aspergillus fumigatus RCMB 002008 at 5 mg/ml by agar diffusion technique; procedure, shortened: as §1
Pseudomonas aeruginosa [20] = assay: Antimicrobial activity against Pseudomonas aeruginosa RCMB 102002 at 1 mg/ml by agar diffusion technique; procedure, shortened: as §1
Pseudomonas aeruginosa [21] = assay: Antimicrobial activity against Pseudomonas aeruginosa RCMB 102002 at 2.5 mg/ml by agar diffusion technique; procedure, shortened: as §1
Penicillium italicum [22] = assay: Antimicrobial activity against Penicillium italicum RCMB 001018 at 1 mg/ml by agar diffusion technique; procedure, shortened: as §1
Bacillus subtilis [23] = assay: Antimicrobial activity against Bacillus subtilis RCMB 101001 at 5 mg/ml by agar diffusion technique; procedure, shortened: as §1
Staphylococcus aureus [24] = assay: Antimicrobial activity against Staphylococcus aureus RCMB 106001 at 5 mg/ml by agar diffusion technique; procedure, shortened: as §1

| Structure (SMILES) | zone of inhibition at 2500 µg/mL (Candida albicans [1]) [mm] | zone of inhibition at 2500 µg/mL (Aspergillus fumigatus [2]) [mm] | zone of inhibition at 1000 µg/mL (Bacillus subtilis [3]) [mm] | zone of inhibition at 5000 µg/mL (Candida albicans [4]) [mm] | zone of inhibition at 1000 µg/mL (Candida albicans [5]) [mm] | zone of inhibition at 1000 µg/mL (Escherichia coli [6]) [mm] | zone of inhibition at 5000 µg/mL (Escherichia coli [7]) [mm] | zone of inhibition at 2500 µg/mL (Escherichia coli [8]) [mm] | zone of inhibition at 2500 µg/mL [9] [mm] | zone of inhibition at 5000 µg/mL (Penicillium italicum [10]) [mm] | zone of inhibition at 5000 µg/mL (Pseudomonas aeruginosa [11]) [mm] | zone of inhibition at 1000 µg/mL [12] [mm] | zone of inhibition at 1000 µg/mL (Aspergillus fumigatus [13]) [mm] | zone of inhibition at 2500 µg/mL (Penicillium italicum [14]) [mm] | zone of inhibition at 2500 µg/mL (Staphylococcus aureus [15]) [mm] | zone of inhibition at 2500 µg/mL (Bacillus subtilis [16]) [mm] | zone of inhibition at 1000 µg/mL (Staphylococcus aureus [17]) [mm] | zone of inhibition at 5000 µg/mL [18] [mm] | zone of inhibition at 5000 µg/mL (Aspergillus fumigatus [19]) [mm] | zone of inhibition at 1000 µg/mL (Pseudomonas aeruginosa [20]) [mm] | other results |
| --- | --- | --- | --- | --- | --- | --- | --- | --- | --- | --- | --- | --- | --- | --- | --- | --- | --- | --- | --- | --- | --- |
| Nn1c(SCCCSc2nnc(-c3cccnc3)n2N)nnc1-c1cccnc1 | 0 | 1 | 0 | 1 | 0 | 0 | 0 | 0 | 0 | 0 | 0 | 0 | 0 | 0 | 0 | 0 | 0 | 1 | 1 | 0 | zone of inhibition at 2500 µg/mL (Pseudomonas aeruginosa [21]): 0 mm; zone of inhibition at 1000 µg/mL (Penicillium italicum [22]): 0 mm; zone of inhibition at 5000 µg/mL (Bacillus subtilis [23]): 0 mm; zone of inhibition at 5000 µg/mL (Staphylococcus aureus [24]): 0 mm |
| OC1COc2ccccc2/C=N\n2c(nnc2-c2cccnc2)SCCCSc2nnc(-c3cccnc3)n2/N=C\c2ccccc2OC1 | 1 | 0 | 1 | 1 | 0 | 0 | 0 | 0 | 1 | 1 | 0 | 0 | 0 | 1 | 0 | 1 | 0 | 1 | 0 | 0 | zone of inhibition at 2500 µg/mL (Pseudomonas aeruginosa [21]): 0 mm; zone of inhibition at 1000 µg/mL (Penicillium italicum [22]): 0 mm; zone of inhibition at 5000 µg/mL (Bacillus subtilis [23]): 6 mm; zone of inhibition at 5000 µg/mL (Staphylococcus aureus [24]): 0 mm |
| S=c1[nH]nc(-c2cccnc2)n1/N=C\c1ccccc1OCCCCOc1ccccc1/C=N\n1c(-c2cccnc2)n[nH]c1=S | 0 | 0 | 0 | 1 | 0 | 0 | 0 | 0 | 1 | 1 | 1 | 0 | 0 | 1 | 0 | 0 | 0 | 1 | 0 | 0 | zone of inhibition at 2500 µg/mL (Pseudomonas aeruginosa [21]): 1 mm; zone of inhibition at 1000 µg/mL (Penicillium italicum [22]): 1 mm; zone of inhibition at 5000 µg/mL (Bacillus subtilis [23]): 0 mm; zone of inhibition at 5000 µg/mL (Staphylococcus aureus [24]): 1 mm |
| S=c1[nH]nc(-c2cccnc2)n1/N=C\c1ccccc1OCCOCCOCCOc1ccccc1/C=N\n1c(-c2cccnc2)n[nH]c1=S | 0 | 0 | 0 | 1 | 0 | 0 | 0 | 0 | 0 | 6 | 0 | 0 | 0 | 1 | 0 | 0 | 0 | 0 | 0 | 0 | zone of inhibition at 2500 µg/mL (Pseudomonas aeruginosa [21]): 0 mm; zone of inhibition at 1000 µg/mL (Penicillium italicum [22]): 1 mm; zone of inhibition at 5000 µg/mL (Bacillus subtilis [23]): 0 mm; zone of inhibition at 5000 µg/mL (Staphylococcus aureus [24]): 1 mm |
| Oc1ccccc1/C=N\n1c(SCCSc2nnc(-c3cccnc3)n2/N=C\c2ccccc2O)nnc1-c1cccnc1 | 0 | 0 | 0 | 0 | 0 | 0 | 0 | 0 | 1 | 1 | 0 | 0 | 0 | 0 | 0 | 0 | 0 | 1 | 0 | 0 | zone of inhibition at 2500 µg/mL (Pseudomonas aeruginosa [21]): 0 mm; zone of inhibition at 1000 µg/mL (Penicillium italicum [22]): 0 mm; zone of inhibition at 5000 µg/mL (Bacillus subtilis [23]): 1 mm; zone of inhibition at 5000 µg/mL (Staphylococcus aureus [24]): 0 mm |
| Nn1c(SCCCCSc2nnc(-c3cccnc3)n2N)nnc1-c1cccnc1 | 0 | 0 | 0 | 0 | 0 | 0 | 0 | 0 | 1 | 0 | 0 | 1 | 0 | 0 | 1 | 1 | 0 | 1 | 0 | 0 | zone of inhibition at 2500 µg/mL (Pseudomonas aeruginosa [21]): 0 mm; zone of inhibition at 1000 µg/mL (Penicillium italicum [22]): 0 mm; zone of inhibition at 5000 µg/mL (Bacillus subtilis [23]): 1 mm; zone of inhibition at 5000 µg/mL (Staphylococcus aureus [24]): 1 mm |
| Nn1c(-c2cccnc2)n[nH]c1=S | 0 | 0 | 0 | 0 | 0 | 0 | 1 | 0 | 0 | 1 | 0 | 0 | 0 | 0 | 0 | 0 | 0 | 0 | 0 | 0 | zone of inhibition at 2500 µg/mL (Pseudomonas aeruginosa [21]): 0 mm; zone of inhibition at 1000 µg/mL (Penicillium italicum [22]): 0 mm; zone of inhibition at 5000 µg/mL (Bacillus subtilis [23]): 0 mm; zone of inhibition at 5000 µg/mL (Staphylococcus aureus [24]): 0 mm |
| CN(C/C=C/C#CC(C)(C)C)Cc1cccc2ccccc12 [TERBINAFINE] | 6 | 10 | 6 | 6 | 6 | 6 | 6 | 6 | 10 | 10 | 10 | 10 | 6 | 10 | 6 | 10 | 6 | 10 | 10 | 6 | zone of inhibition at 2500 µg/mL (Pseudomonas aeruginosa [21]): 10 mm; zone of inhibition at 1000 µg/mL (Penicillium italicum [22]): 6 mm; zone of inhibition at 5000 µg/mL (Bacillus subtilis [23]): 10 mm; zone of inhibition at 5000 µg/mL (Staphylococcus aureus [24]): 6 mm |
